pIC50, pKd, pKi: −log10 of the molar value. In brackets after ≈: the same amount, converted by molar mass. Activity calls are given as the source filed them. The calls are words filed in the database; no cut-off is given here.
Legend:
[1] = target: T1, Macrophage migration inhibitory factor (Homo sapiens, UniProt P14174); assay: Inhibition of C-terminal His-tagged recombinant human MIF expressed in Escherichia coli BL21 (DE3) using 4-HPP as substrate preincubated for 10 mins followed by substrate addition by UV absorption spectrum analysis
T1 sequence (P14174 whole entry): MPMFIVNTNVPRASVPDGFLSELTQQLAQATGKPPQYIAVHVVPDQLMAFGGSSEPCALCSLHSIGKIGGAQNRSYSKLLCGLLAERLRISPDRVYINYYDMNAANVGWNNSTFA

[2] = target: T2, Macrophage migration inhibitory factor (Homo sapiens) (UniProt P14174); assay: Binding affinity to C-terminal His-tagged recombinant human MIF expressed in Escherichia coli BL21 (DE3) assessed as inhibition of MIF interaction with MBP-fused human CD74 up to 50 uM preincubated for 10 mins with CD74 followed by MIF addition and measured after 30 mins by ELISA; settings: dose microM <=50, time 40.0 min
T2 sequence (whole entry): T1 sequence (P14174 whole entry)
Outline: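 MIF (250 nM) coated on plates overnight at 4 °C, then blocked with 2% BSA for 1 h at RT. Inhibitor in DMSO premixed 10 min at RT with MBP–sCD74 (final 500 nM sCD74; inhibitor 1–100 μM), then added to wells for 30 min at RT. Bound sCD74 detected with rabbit anti-CD74 pAb and goat anti-rabbit HRP. No-inhibitor signal set to 100%, no-sCD74 signal to 0%. n = 3.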

[3] = target: T1, Macrophage migration inhibitory factor; assay: Binding affinity to C-terminal His-tagged recombinant human MIF expressed in Escherichia coli BL21 (DE3) at 100 nM by fluorescence assay
Outline: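 Fluorescent indicator displacement in PBS pH 7.4. Compound preincubated with MIF 10 min at RT, then 7-hydroxycoumarin indicator added for another 10 min at RT. Final MIF 100 nM, indicator 50 nM, DMSO 2.5%. Fluorescence read at Ex/Em 355/455 nm. EC50 for fluorescence recovery from nonlinear fit, converted to Kd with a displacement equation using indicator KS. Three independent experiments.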

[4] = target: T1, Macrophage migration inhibitory factor; assay: Displacement of 4'-(7-Hydroxy-2-oxo-2H-chromen-3-yl)-[1,1'-biphenyl]-4-carboxylic acid from C-terminal His-tagged recombinant human MIF expressed in Escherichia coli BL21 (DE3) preincubated for 10 mins followed by probe addition and measured after 10 mins by fluorescence assay
[5] = Solubility of compound in pH 7.4 phosphate buffer; assay type: physicochemical
Outline: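 Solubility measured in PBS pH 7.4.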

[6] = Emission property of the compound in pH 7.4 PBS buffer assessed as maximum emission wavelength at 200 nm by fluorescence spectra analysis; settings: pH 7.4, 200 nM
[7] = Absorption property of the compound in pH 7.4 PBS buffer assessed as maximum absorption wavelength at 100 uM by UV-vis spectra analysis; assay type: physicochemical; settings: pH 7.4, 100 µM
Outline: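 UV absorption spectra recorded at 100 μM compound in PBS pH 7.4 containing 5% (v/v) DMSO on a plate reader; wavelength of maximum absorbance taken.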

[8] = target: T2, Macrophage migration inhibitory factor (Homo sapiens); assay: Binding affinity to C-terminal His-tagged recombinant human MIF expressed in Escherichia coli BL21 (DE3) at 100 nM in presence of 3-(3,4-Dimethoxyphenyl)-7-hydroxy-3,4-dihydro-2Hbenzo[e][1,3]oxazin-2-one by fluorescence assay
[9] = target: T2, Macrophage migration inhibitory factor (Homo sapiens); assay: Binding affinity to C-terminal His-tagged recombinant human MIF expressed in Escherichia coli BL21 (DE3) assessed as fluorescence quenching at 200 nM by fluorescence assay
Outline: (§1)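 Equal volumes of fluorophore (diluted from 10 mM DMSO stock to 200 nM in PBS pH 7.4) and MIF dilution series (16–8000 nM) mixed, 10 min at room temperature; fluorescence read at Ex/Em 340/460 nm or 355/455 nm; KS from hyperbolic fit of specific binding curve; n = 3.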

A549 [10] = assay: Inhibition of colony formation in human A549 cells at 100 uM incubated for 10 days by crystal violet staining based assay; assay type: functional, cell-based; settings: time 10.0 day
Outline: (§2)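 A549 seeded at 100 cells/well in RPMI with 10% FBS, overnight, then treated 10 days (0.2% DMSO final); fixed 4% paraformaldehyde, stained 0.5% crystal violet; colonies (>50 cells) counted vs 0.2% DMSO control; three independent experiments.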

[11] = target: T2, Macrophage migration inhibitory factor (Homo sapiens); assay: Inhibition of C-terminal His-tagged recombinant human MIF expressed in Escherichia coli BL21 (DE3) at 25 uM using 4-HPP as substrate preincubated for 10 mins followed by substrate addition by UV absorption spectrum analysis relative to control
A549 [12] = assay: Toxicity in human A549 cells assessed as reduction in cell viability up to 20 uM measured after 24 hrs by MTS assay; assay type: cell-based; settings: a549, 24 h
Outline: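 A549 cells treated 24 h; viability read by MTS assay.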

[13] = target: T2, Macrophage migration inhibitory factor (Homo sapiens); assay: Inhibition of MIF (unknown origin) cultured in human A549 cells assessed as reduction in MIF-induced ERk phosphorylation at 10 uM preincubated with MIF for 10 mins followed by cell addition and measured after 10 mins by Western blot analysis; assay type: cell-based; settings: time 20.0 min
Outline: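 A549 (2 × 10^5/well) cultured overnight; 150 ng/mL endotoxin-free MIF preincubated 10 min with compound, then applied to cells 10 min at 37 °C (0.2% DMSO); lysates (30 μg protein) blotted; pERK/GAPDH ratio; four independent experiments.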

[14] = target: T2, Macrophage migration inhibitory factor (Homo sapiens); assay: Binding affinity to C-terminal His-tagged recombinant human MIF expressed in Escherichia coli BL21 (DE3) assessed as fluorescence quenching at 50 nM in presence of CuSO4 by fluorescence assay
Outline: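 Indicator displacement setup (100 nM MIF, 50 nM fluorophore, PBS pH 7.4) run with Cu2+ ions up to 200 μM; fluorescence read at Ex/Em 355/455 nm.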

[15] = Half life of compound in pH 7.4 PBS buffer at 100 nM in presence of MIF; assay type: physicochemical; settings: pH 7.4, 0.1 µM
Outline: (§3)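 Fluorescence lifetime of 100 nM fluorophore in 1 mL PBS pH 7.4, measured alone or with 500 nM MIF.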

Albumin = Albumin (Bos taurus, UniProt P02769); assay: Binding affinity to bovine serum albumin assessed as fluorescence quenching at 50 nM by fluorescence assay; assay type: ADME; settings: cattle, isolated protein, 0.05 µM
Outline: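 Control for non-specific quenching: 50 nM fluorophore titrated with BSA (up to 800 nM) in PBS pH 7.4, fluorescence intensity compared against MIF titration.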

[16] = target: T1, Macrophage migration inhibitory factor; assay: Binding affinity to C-terminal His-tagged recombinant human MIF expressed in Escherichia coli BL21 (DE3) at 200 nM by fluorescence assay; outline: as §1
[17] = Half life of compound in pH 7.4 PBS buffer at 100 nM; assay type: physicochemical; settings: pH 7.4, 0.1 µM; outline: as §3
[18] = target: T2, Macrophage migration inhibitory factor (Homo sapiens); assay: Competitive inhibition of C-terminal His-tagged recombinant human MIF expressed in Escherichia coli BL21 (DE3) up to 50 nM using varying levels of 4-HPP as substrate preincubated for 10 mins followed by substrate addition by Lineweaver-burk plot analysis; settings: dose nM <=50, time 10.0 min
[19] = target: T1, Macrophage migration inhibitory factor; assay: (§4) Binding affinity to C-terminal His-tagged recombinant human MIF expressed in Escherichia coli BL21 (DE3) assessed as inhibition of MIF interaction with MBP-fused human CD74 preincubated for 10 mins with CD74 followed by MIF addition and measured after 30 mins by ELISA
Outline: (§5)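 MIF (250 nM, 100 μL) coated overnight at 4 °C, blocked 1 h with 2% BSA; inhibitor (1–100 μM) premixed 10 min with 500 nM MBP–sCD74, added 30 min at room temperature; bound sCD74 detected with rabbit anti-CD74 then HRP anti-rabbit, 30 min each; DMSO = 100%, no sCD74 = 0%; mean ± SD, n = 3.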

[20] = target: T2, Macrophage migration inhibitory factor (Homo sapiens); assay: as §4; settings: time 40.0 min; outline: as §5
A549 [21] = assay: Inhibition of colony formation in human A549 cells at 2.5 to 10 uM incubated for 10 days by crystal violet staining based assay; assay type: functional, cell-based; settings: dose microM 2.5-10, time 10.0 day; outline: as §2
[22] = target: T2, Macrophage migration inhibitory factor (Homo sapiens); assay: Binding affinity to C-terminal His-tagged recombinant human MIF expressed in Escherichia coli BL21 (DE3) assessed as fluorescence quenching at 50 nM by fluorescence assay; outline: as §1

With `COc1cccc(-c2cc3ccc(O)cc3oc2=O)c1` as the compound, how does the pIC50 [1] read?
The pIC50 was 5.73.

And the pKi [1]?
The pKi was 5.91.

With `COc1ccccc1-c1cc2ccc(O)cc2oc1=O` as the compound, how does the pIC50 [1] read?
The pIC50 was 5.56.

And the pKi [1]?
The pKi was 5.73.

What does the source list for `COc1ccc(N2Cc3ccc(O)cc3OC2=O)cc1OC`?
inhibition [2]: inactive; pKi [1]: 7.00; pKd [3]: 6.81; pKd [4]: 6.96

With `CCOC(=O)c1cc2ccc(O)cc2oc1=O` as the compound, how does the pIC50 [1] read?
Its pIC50 is 4.73.

And the pKi [1]?
Its pKi is 4.91.

Which solubility ([5]; phosphate buffer) does the source give for `O=C(NCc1cn(-c2ccc(O)c(F)c2)nn1)c1cc2cc(Cl)ccc2[nH]1` here?
The solubility was 10.8 µg/mL (≈ 28 µM).

What about the pKd [4] of the same compound?
The pKd was 5.85.

With `Oc1ccc(-n2cc(-c3ccccn3)nn2)cc1` as the compound, how does the pKd [4] read?
The pKd was 5.40.

With `O=c1oc2cc(O)ccc2cc1-c1ccccc1` as the compound, how does the pIC50 [1] read?
Its pIC50 is 5.75.

What about the pKi [1] of the same compound?
Its pKi is 5.93.

Which results are given for `Cc1ccc(-c2cc3ccc(O)cc3oc2=O)cc1`?
pIC50 [1]: 6.16; pKi [1]: 6.34

With `COc1ccc(-c2cc3ccc(O)cc3oc2=O)cc1` as the compound, how does the Activity [6] read?
The Activity was 460 nm.

What about the Activity [7] of the same compound?
The Activity was 340 nm.

And the Activity [8]?
Its Activity is “inactive”.

And the pIC50 [1]?
Its pIC50 is 6.25.

What about the pKd [3] of the same compound?
Its pKd is 6.41.

And the Activity [9]?
The Activity was “Active”.

For `Oc1ccc(-n2cc(-c3cc4ccccc4cn3)nn2)cc1`, which solubility ([5]; phosphate buffer) is on record?
The solubility was 2.2 µg/mL (≈ 7.63 µM).

And the pKi [1]?
The pKi was 6.36.

What about the pKd [4] of the same compound?
Its pKd is 6.33.

With `COC(=O)CC1CC(c2ccc(O)cc2)=NO1` (stereo not given) as the compound, how does the inhibition (A549 [10]) read?
Its inhibition is “Active”.

What about the inhibition [2] of the same compound?
The inhibition was “inactive”.

With `O=c1oc2cc(O)ccc2cc1-c1cccc(Cl)c1` as the compound, how does the pIC50 [1] read?
Its pIC50 is 5.71.

What about the pKi [1] of the same compound?
The pKi was 5.89.

What does the source list for `O=c1oc2cc(O)ccc2cc1-c1ccc(I)cc1`?
pIC50 [1]: 6.14; pKi [1]: 6.32

With `O=c1oc2cc(O)ccc2cc1-c1ccc(Br)cc1` as the compound, how does the pIC50 [1] read?
The pIC50 was 6.33.

What about the pKi [1] of the same compound?
The pKi was 6.51.

With `O=c1oc2cc(O)ccc2cc1-c1ccc(F)cc1` as the compound, how does the pIC50 [1] read?
Its pIC50 is 5.60.

What about the pKi [1] of the same compound?
The pKi was 5.77.

With `O=C(NCc1ccccc1)c1cc2ccc(O)cc2oc1=O` as the compound, how does the inhibition [11] read?
Its inhibition is 12%.

With `COc1ccc(C(=O)N/N=C/c2ccc(O)c(F)c2)cc1` as the compound, how does the pKi [1] read?
The pKi was 5.10.

What about the pKd [4] of the same compound?
Its pKd is 5.25.

With `O=C(NCc1cn(-c2ccc(O)c(F)c2)nn1)c1cc2ccccc2[nH]1` as the compound, how does the pKd [4] read?
The pKd was 5.36.

With `O=c1oc2cc(O)ccc2cc1-c1ccc(Cl)cc1` as the compound, how does the pIC50 [1] read?
The pIC50 was 6.04.

And the pKi [1]?
The pKi was 6.21.

With `O=c1oc2cc(O)ccc2cc1-c1ccc2ccccc2c1` as the compound, how does the pIC50 [1] read?
The pIC50 was 5.66.

And the pKi [1]?
The pKi was 5.84.

With `O=c1oc2cc(O)ccc2cc1-c1ccccc1Cl` as the compound, how does the pIC50 [1] read?
The pIC50 was 4.72.

What about the pKi [1] of the same compound?
The pKi was 4.90.

With `O=C(O)c1ccc(-c2ccc(-c3cc4ccc(O)cc4oc3=O)cc2)cc1` as the compound, how does the Activity (A549 [12]) read?
The Activity was “Non-Toxic”.

And the inhibition [13]?
The inhibition was “Active”.

What about the Activity [14] of the same compound?
The Activity was “Active”.

And the t1/2 [15]?
The t1/2 was 4 nanoseconds.

What about the Activity (Albumin) of the same compound?
Its Activity is “Not Active”.

And the solubility ([5]; buffer)?
Its solubility is 18.8 µg/mL (≈ 52.5 µM).

What about the pKd [16] of the same compound?
Its pKd is 7.80.

What about the t1/2 [17] of the same compound?
Its t1/2 is 4.2 nanoseconds.

And the inhibition [18]?
Its inhibition is “Active”.

What about the pIC50 [19] of the same compound?
Its pIC50 is 4.44.

What about the inhibition [20] of the same compound?
The inhibition was “Dose-dependent effect”.

What about the inhibition (A549 [21]) of the same compound?
The inhibition was “Active”.

And the Ks [22]?
The Ks was 16 nM.

Which inhibition [11] does the source give for `O=C(Nc1ccccc1)c1cc2ccc(O)cc2oc1=O` here?
The inhibition was 11%.
